Calls of active or inactive are those of the source. The calls are words filed in the database; no cut-off is given here.
How the values were obtained:
[1] = target: Histamine H4 receptor (Homo sapiens) (UniProt Q9H3N8); assay: Agonist activity at recombinant human Gi-coupled H4 receptor expressed in HEK293T cells assessed as inhibition of forskolin-stimulated cAMP accumulation at 10 uM preincubated for 10 to 15 followed by forskolin-stimulation by Glo-sensor assay; type: functional, cell-based
[2] = target: T1, Muscarinic acetylcholine receptor M1 (Homo sapiens) (UniProt P11229); assay: Antagonist activity at M1R (unknown origin) expressed in HEK293 cells harboring luc2P/NFAT-RE plasmid at 10 uM after 6 to 8 hrs by luciferase reporter gene assay; type: cell-based
T1 sequence (whole entry): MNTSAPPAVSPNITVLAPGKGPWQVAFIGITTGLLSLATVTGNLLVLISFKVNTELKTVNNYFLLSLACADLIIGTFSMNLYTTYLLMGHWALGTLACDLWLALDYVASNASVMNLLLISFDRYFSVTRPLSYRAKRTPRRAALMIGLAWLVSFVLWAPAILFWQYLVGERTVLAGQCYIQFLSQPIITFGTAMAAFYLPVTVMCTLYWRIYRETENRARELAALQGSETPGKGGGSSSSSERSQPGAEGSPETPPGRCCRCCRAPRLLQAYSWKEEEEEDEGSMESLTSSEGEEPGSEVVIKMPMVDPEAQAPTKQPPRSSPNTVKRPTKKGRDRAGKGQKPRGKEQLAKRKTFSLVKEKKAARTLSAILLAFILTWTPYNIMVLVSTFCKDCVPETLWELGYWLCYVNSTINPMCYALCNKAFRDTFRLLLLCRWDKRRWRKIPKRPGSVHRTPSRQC
Procedure, shortened: (§1)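 NFAT-RE luciferase assay in HEK293T cells transiently co-transfected with luc2P/NFAT-RE plasmid and receptor plasmid. Cells plated in DMEM and incubated overnight at 37 °C, 5% CO₂. Compounds and reference ligands applied for 6-8 h. Luciferase read after adding Bright-Glo substrate (1 mg/ml final).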

[3] = Ratio of AUClast in C57BL/6J mouse brain assessed as 4-(2-Amino-8-methyl-5,6,7,8-tetrahydroquinazolin-4-yl)phenol level to AUClast in C57BL/6J mouse brain; type: ADME, tissue-based; conditions: in vivo
Procedure, shortened: (§2)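 Male C57BL/6J mice (6–8 weeks) were fasted 12–16 h, then given a single oral dose of 20 mg/kg as a 2.5 mg/mL suspension in 1% gum acacia/water (n=5 per time point). Serum and brain (homogenised 1:6 in PBS) were sampled up to 24 h. Parent and demethylated metabolite were measured by LC-MS/MS (range 0.25–200 ng/mL). AUC ran to the last observation.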

[4] = target: T2, D(4) dopamine receptor (Homo sapiens) (UniProt P21917); assay: Antagonist activity at D4 receptor (unknown origin)
T2 sequence (whole entry): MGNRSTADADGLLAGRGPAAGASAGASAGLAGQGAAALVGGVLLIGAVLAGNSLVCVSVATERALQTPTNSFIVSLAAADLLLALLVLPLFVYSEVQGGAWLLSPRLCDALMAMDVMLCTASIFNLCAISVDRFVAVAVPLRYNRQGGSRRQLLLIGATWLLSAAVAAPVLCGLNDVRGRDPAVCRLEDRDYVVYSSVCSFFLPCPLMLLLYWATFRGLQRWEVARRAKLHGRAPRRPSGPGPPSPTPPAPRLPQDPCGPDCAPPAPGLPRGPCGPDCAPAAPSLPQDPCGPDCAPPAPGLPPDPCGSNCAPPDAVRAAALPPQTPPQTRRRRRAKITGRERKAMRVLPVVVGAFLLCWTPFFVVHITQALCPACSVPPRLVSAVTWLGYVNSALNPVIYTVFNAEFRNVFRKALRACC

[5] = target: Free fatty acid receptor 1 (Homo sapiens) (UniProt O14842); assay: Agonist activity at GPR40 (unknown origin) expressed in HEK293 cells harboring luc2P/NFAT-RE plasmid at 10 uM after 6 to 8 hrs by luciferase reporter gene assay; type: cell-based; procedure, shortened: as §1
Sequence of Free fatty acid receptor 1 (Homo sapiens) (O14842 whole entry): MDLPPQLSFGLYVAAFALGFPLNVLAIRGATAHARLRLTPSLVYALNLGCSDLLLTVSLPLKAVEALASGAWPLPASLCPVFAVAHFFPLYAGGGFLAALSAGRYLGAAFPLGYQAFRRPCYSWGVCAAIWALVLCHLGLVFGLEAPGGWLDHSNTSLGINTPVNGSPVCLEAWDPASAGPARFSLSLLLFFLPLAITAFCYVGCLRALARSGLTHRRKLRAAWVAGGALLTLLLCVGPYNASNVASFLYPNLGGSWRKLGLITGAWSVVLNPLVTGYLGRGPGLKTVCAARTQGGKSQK

[6] = Apparent volume of distribution in C57BL/6J mouse brain at 20 mg/kg, po by LC-MS/MS analysis; type: ADME, organism-based
Procedure, shortened: (§3)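 Male C57BL/6J mice (6-8 weeks, 20 ± 5 g) fasted overnight (12-16 h) got a single 20 mg/kg oral dose as 2.5 mg/mL suspension in 1% w/v gum acacia; n=5 per time point. Serum and brain (PBS homogenate 1:6 w/v) sampled up to 24 h. Parent and demethylated metabolite quantified by LC-MS/MS after liquid-liquid extraction (C18, MRM, phenacetin internal standard; linear 0.25-200 ng/mL). Two-compartment open model fit.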

[7] = tested on: Mus musculus; assay: Anti-obesity activity in 16 hrs fasted db/db-induced obese […] mouse model assessed as reduction in body weight at 20 mg/kg, po measured after 4 weeks; type: functional, organism-based
[8] = AUClast in C57BL/6J mouse serum at 20 mg/kg, po by LC-MS/MS analysis; type: ADME, organism-based; parameters: dose 20 mg/kg, route oral, time 0 - last
Procedure, shortened: (§4)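 Male C57BL/6J mice, 6-8 weeks, 20 ± 5 g, fasted overnight (12-16 h), n = 5 per time point. Single 20 mg/kg oral dose given by feeding needle as a 2.5 mg/mL suspension in 1% w/v gum acacia and water. Serum and brain (homogenized 1:6 w/v in PBS) sampled up to 24 h. Liquid-liquid extraction, then LC-MS/MS in positive MRM mode with phenacetin as internal standard. Linear range 0.25-200 ng/mL. Non-compartmental and compartmental analysis.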

[9] = Toxicity in lean C57BL/6J mouse assessed as change in body weight at 20 mg/kg, po measured after 6 weeks; type: organism-based; conditions: in vivo, 1008 h
[10] = AUClast in C57BL/6J mouse brain at 20 mg/kg, po by LC-MS/MS analysis; type: ADME, organism-based; parameters: dose 20 mg/kg, route oral, time 0 - last; procedure, shortened: as §4
[11] = Ratio of AUClast in C57BL/6J mouse serum assessed as 4-(2-Amino-8-methyl-5,6,7,8-tetrahydroquinazolin-4-yl)phenol level to AUClast in C57BL/6J mouse serum; type: ADME; procedure, shortened: as §2
[12] = tested on: Mus musculus; assay: Anti-obesity activity in 16 hrs fasted db/db-induced obese C57BL/6J mouse model assessed as change in blood HDL level at 20 mg/kg, po measured after 6 weeks; type: functional, organism-based
[13] = target: Histamine H2 receptor (Homo sapiens, UniProt P25021); assay: Agonist activity at recombinant human Gs-coupled H2 receptor expressed in HEK293T cells assessed as inhibition of forskolin-stimulated cAMP accumulation preincubated for 10 to 15 followed by forskolin-stimulation by Glo-sensor assay; type: functional, cell-based
Sequence of Histamine H2 receptor (P25021 whole entry): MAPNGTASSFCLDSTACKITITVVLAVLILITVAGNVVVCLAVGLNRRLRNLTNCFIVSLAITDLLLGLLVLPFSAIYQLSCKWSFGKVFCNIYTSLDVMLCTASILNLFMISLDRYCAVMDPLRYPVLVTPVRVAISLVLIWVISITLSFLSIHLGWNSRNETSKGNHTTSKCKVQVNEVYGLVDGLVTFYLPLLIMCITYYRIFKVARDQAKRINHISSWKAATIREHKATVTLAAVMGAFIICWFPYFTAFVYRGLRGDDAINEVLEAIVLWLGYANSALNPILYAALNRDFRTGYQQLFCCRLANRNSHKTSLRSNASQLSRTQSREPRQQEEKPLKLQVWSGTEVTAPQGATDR

[14] = Cmax in C57BL/6J mouse brain at 20 mg/kg, po by LC-MS/MS analysis; type: ADME, organism-based; parameters: dose 20 mg/kg, route oral; conditions: in vivo; procedure, shortened: as §3
[15] = target: D(1B) dopamine receptor (Homo sapiens) (UniProt P21918); assay: Antagonist activity at Gs-coupled D5 receptor (unknown origin) expressed in HEK293T cells assessed as reduction in histamine-induced inhibition of forskolin-stimulated cAMP accumulation preincubated for 10 to 15 followed by histamine addition for 10 mins and subsequent forskolin-stimulation by Glo-sensor assay; type: functional, cell-based
Sequence of D(1B) dopamine receptor (Homo sapiens) (P21918 whole entry): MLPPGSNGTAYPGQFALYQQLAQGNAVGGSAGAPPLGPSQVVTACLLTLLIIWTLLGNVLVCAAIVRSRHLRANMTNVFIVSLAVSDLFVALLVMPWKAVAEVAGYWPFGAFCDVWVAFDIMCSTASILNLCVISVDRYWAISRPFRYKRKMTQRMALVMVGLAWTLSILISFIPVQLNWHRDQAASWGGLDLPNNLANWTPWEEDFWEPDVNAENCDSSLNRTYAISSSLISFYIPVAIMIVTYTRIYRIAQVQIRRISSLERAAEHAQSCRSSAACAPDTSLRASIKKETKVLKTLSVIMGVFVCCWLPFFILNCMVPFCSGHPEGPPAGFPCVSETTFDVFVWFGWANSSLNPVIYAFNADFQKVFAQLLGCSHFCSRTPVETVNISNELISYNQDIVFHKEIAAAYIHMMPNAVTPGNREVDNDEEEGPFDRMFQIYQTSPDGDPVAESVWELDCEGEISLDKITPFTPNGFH

[16] = tested on: Mus musculus; assay: Anti-obesity activity in high fat diet-induced obese C57BL/6J mouse model assessed as reduction in body weight at 10 mg/kg, po measured up to 39 days; type: functional, organism-based

Sequence of Histamine H4 receptor (Homo sapiens) (Q9H3N8 whole entry): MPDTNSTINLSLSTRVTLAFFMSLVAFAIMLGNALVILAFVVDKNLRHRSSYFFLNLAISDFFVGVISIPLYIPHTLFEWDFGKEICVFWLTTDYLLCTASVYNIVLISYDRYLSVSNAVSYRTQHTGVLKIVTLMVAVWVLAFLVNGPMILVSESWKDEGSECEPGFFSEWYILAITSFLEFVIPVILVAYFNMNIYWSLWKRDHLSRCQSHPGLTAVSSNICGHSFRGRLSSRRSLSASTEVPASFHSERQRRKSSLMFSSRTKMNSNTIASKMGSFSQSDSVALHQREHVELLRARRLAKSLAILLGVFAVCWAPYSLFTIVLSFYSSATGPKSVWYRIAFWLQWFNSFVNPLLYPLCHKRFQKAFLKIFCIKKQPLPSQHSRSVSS

COc1ccc(-c2nc(N)nc3c2CCCC3C)cc1 (racemic)
Activity [1]: inactive | inhibition [2]: inactive | Ratio AUC [3]: 32.4% | inhibition [4]: inactive | Activity [5]: inactive | Vd/F [6]: 28.3 L/kg | Activity [7]: Active | AUC(0-t) [8]: 1920 ng·h/mL | Activity [9]: Non-Toxic | AUC(0-t) [10]: 310 ng·h/mL | Ratio AUC [11]: 85.8% | Activity [12]: inactive | EC50 [13]: Not Active | INH [13]: > 10 µM | Cmax [14]: 323 ng/g | inhibition [15]: inactive | Activity [16]: inactive

From ChEMBL document CHEMBL4393678, “Novel Tetrahydroquinazolinamines as Selective Histamine 3 Receptor Antagonists for the Treatment of Obesity” (J Med Chem, 2019)
